From ChEMBL document CHEMBL4138223, “Structure-activity relationships for inhibitors of Pseudomonas aeruginosa exoenzyme S ADP-ribosyltransferase activity” (Eur J Med Chem, 2018) come the findings set out here.

The term inhibition denotes the percentage by which the read-out fell short of the control.

Each structure is given as a SMILES string.

The first assay has as its target T1, Exoenzyme S (Pseudomonas aeruginosa) (UniProt Q93SQ1).
T1 sequence (whole entry): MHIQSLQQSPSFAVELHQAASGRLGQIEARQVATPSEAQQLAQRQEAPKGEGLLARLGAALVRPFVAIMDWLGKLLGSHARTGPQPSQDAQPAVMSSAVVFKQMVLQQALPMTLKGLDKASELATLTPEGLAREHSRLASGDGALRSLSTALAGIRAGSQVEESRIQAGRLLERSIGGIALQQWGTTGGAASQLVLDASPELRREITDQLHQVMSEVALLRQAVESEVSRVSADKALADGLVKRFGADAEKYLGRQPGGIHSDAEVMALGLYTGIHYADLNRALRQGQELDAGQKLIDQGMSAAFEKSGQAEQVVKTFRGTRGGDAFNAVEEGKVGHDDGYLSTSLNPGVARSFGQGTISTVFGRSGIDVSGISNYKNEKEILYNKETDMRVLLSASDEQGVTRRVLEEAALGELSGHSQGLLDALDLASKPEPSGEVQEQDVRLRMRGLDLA
The assay is described as follows: Inhibition of recombinant Pseudomonas aeruginosa PAK His6-tagged ExoS ADPRT domain expressed in Escherichia coli at 100 uM using human GST-fused vH-Ras as substrate measured over 30 mins in presence of 14.3.3beta and epsilonNAD+ by fluorescence assay relative to control.
Settings: not given
In the case of `O=C(O)/C=C/c1nc2ccccc2c(=O)[nH]1`, the inhibition is less than 50%.

As for `O=C(O)CCc1nc2sc3c(c2c(=O)[nH]1)CCCCC3`, the inhibition was less than 50%.

In the case of `COC(=O)CCc1nc(OC)c2c3c(sc2n1)CCC3`, the inhibition came out at 25%.

In the case of `COC(=O)CCc1nc(N)c2c3c(sc2n1)CCC3`, the inhibition was 12%.

Regarding `O=C(O)CCc1nc2cc3c(cc2c(=O)[nH]1)CCCC3`, the inhibition amounted to 27%.

As to `O=C(O)CCCc1nc2cc3c(cc2c(=O)[nH]1)CCCC3`, the inhibition amounted to 22%.

Regarding `O=C(O)CCCc1nc2cc3c(cc2c(=O)[nH]1)CCC3`, the inhibition stood at 50%.

Regarding `O=C(O)CCCc1nc2ccc3c(c2c(=O)[nH]1)CCC3`, the inhibition is 60%.

Regarding `O=C(O)CCc1nc2ccc3c(c2c(=O)[nH]1)CCCC3`, the inhibition worked out at 45%.

Regarding `O=C(O)CCCc1nc2ccc([N+](=O)[O-])cc2c(=O)[nH]1`, the inhibition worked out at 30%.

On to `O=C(O)CCCCc1nc2ccccc2c(=O)[nH]1`, for which the inhibition is 69%.

With `COc1ccc2c(=O)[nH]c(CCCC(=O)O)nc2c1`, the inhibition came out at 20%.

Regarding `O=C(O)c1ccccc1Cc1nc2sc3c(c2c(=O)[nH]1)CCC3`, the inhibition is 50%.

For the compound `O=C(O)CCCc1nc2ccc3c(c2c(=O)[nH]1)CCCC3`, the inhibition was 30%.

Turning to `O=C(O)CCc1nc2sc3c(c2c(=O)[nH]1)CCOC3`, the inhibition was less than 60%.

The next assay has as its target T2, Exoenzyme S (Pseudomonas aeruginosa, UniProt Q93SQ1).
T2 sequence (Q93SQ1 whole entry): T1 sequence (whole entry)
The assay is described as follows: Inhibition of recombinant Pseudomonas aeruginosa PAK His6-tagged ExoS ADPRT domain expressed in Escherichia coli using human GST-fused vH-Ras as substrate measured over 30 mins in presence of 14.3.3beta and epsilonNAD+ by fluorescence assay. Conditions: read-out: IC50. The method in brief: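 Recombinant ExoS ADPRT domain with 14-3-3 cofactor, Ras substrate and εNAD+. Read transfer of fluorescent εADP-ribose to Ras. Compounds tested at 8–10 concentrations in triplicate in three independent runs. IC50 by dose-response curve fitting.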
With `O=C1NC(C2CC2C(=O)O)Nc2sc3c(c21)CCC3` (racemic), the IC50 was 138 µM.

In the case of `O=C(O)CCc1nc2sc3c(c2c(=O)[nH]1)CCCC3`, the IC50 amounted to 55 µM.

For the compound `O=C(O)c1ccccc1-c1nc2sc3c(c2c(=O)[nH]1)CCC3`, the IC50 is 97 µM.

`O=C(O)[C@H]1CCC[C@H]1c1nc2sc3c(c2c(=O)[nH]1)CCC3`: the IC50 was 65 µM.

As for `COC(=O)CCc1nc2sc3c(c2c(=O)[nH]1)CCC3`, the IC50 was found to be 116 µM.

For the compound `O=C(O)/C=C\c1nc2sc3c(c2c(=O)[nH]1)CCC3`, the IC50 was 15 µM.

Turning to `O=C(O)CCc1nc2cc3c(cc2c(=O)[nH]1)CCC3`, the IC50 worked out at 98 µM.

Consider `O=C(O)CCc1nc2sc3c(c2c(=O)[nH]1)CCC3`, for which the IC50 was 19 to 20 µM.

`O=C(O)CCC(=O)Nc1sc2c(c1C(=O)O)CCOC2`: the IC50 is greater than 200 µM.

For the compound `O=C(O)CCc1nc2scc(-c3ccccc3)c2c(=O)[nH]1`, the IC50 worked out at 56 µM.

On to `O=C(O)C1CC1c1nc2sc3c(c2c(=O)[nH]1)CCC3` (stereo in doubt; form 1), for which the IC50 worked out at 6.9 µM.

`O=C(O)[C@@H](O)Cc1nc2sc3c(c2c(=O)[nH]1)CCC3`: the IC50 is 55 µM.

Consider `O=C(O)CCc1nc2ccc3c(c2c(=O)[nH]1)CCC3`, for which the IC50 amounted to 54 µM.

In the case of `O=C(O)CCCc1nc2cc(F)c(F)cc2c(=O)[nH]1`, the IC50 was 15 µM.

Turning to `O=C(O)CCc1ncc(C2=CCCC2)c(=O)[nH]1`, the IC50 came to 200 µM.

In the case of `O=c1[nH]c(CCCO)nc2sc3c(c12)CCC3`, the IC50 amounted to 52 µM.

Take `O=C(O)[C@H]1C[C@@H]1c1nc2sc3c(c2c(=O)[nH]1)CCC3` (racemic): the IC50 amounted to 10 µM.

Turning to `CS(=O)(=O)NC(=O)CCc1nc2sc3c(c2c(=O)[nH]1)CCCC3`, the IC50 was found to be 100 µM.

Regarding `O=C(O)CCCc1nc2cccc(F)c2c(=O)[nH]1`, the IC50 amounted to 25 µM.

Take `O=C(O)CCC(=O)Nc1sc2c(c1C(=O)O)CCCC2`: the IC50 was greater than 200 µM.

`O=C(O)c1ccc(-c2nc3ccccc3c(=O)[nH]2)cc1`: the IC50 was found to be 30 µM.

As for `O=C(O)COCc1nc2sc3c(c2c(=O)[nH]1)CCC3`, the IC50 came to 72 µM.

With `O=C(O)CCCCc1nc2sc3c(c2c(=O)[nH]1)CCC3`, the IC50 was 53 µM.

As to `Nc1nc(CCC(=O)O)nc2sc3c(c12)CCC3`, the IC50 is greater than 200 µM.

For the compound `O=C(O)c1ccc(-c2nc3ccccc3c(=O)[nH]2)o1`, the IC50 was found to be 32 µM.

For the compound `O=C(O)[C@H](O)Cc1nc2sc3c(c2c(=O)[nH]1)CCC3`, the IC50 turned out to be 191 µM.

Regarding `O=C(O)CCCc1nc2ccccc2c(=O)[nH]1`, the IC50 is 25 to 30 µM.

Regarding `O=C(O)/C=C/c1nc2sc3c(c2c(=O)[nH]1)CCC3`, the IC50 came to 70 µM.

As for `O=C(O)C1CC1c1nc2sc3c(c2c(=O)[nH]1)CCC3` (stereo in doubt; form 2), the IC50 came out at 39 µM.

`O=C(O)[C@H]1C[C@H]1c1nc2sc3c(c2c(=O)[nH]1)CCC3` (racemic): the IC50 was 190 µM.

With `O=c1[nH]c([C@@H]2C[C@H]2c2nn[nH]n2)nc2sc3c(c12)CCC3` (relative stereo), the IC50 is 233 µM.

Staying with this assay, now noted: read-out: pIC50 (converted).
Take `O=C(O)CCc1nc2sc3c(c2c(=O)[nH]1)CCC3`: the IC50 is 27.5 µM.

`O=C(O)[C@H]1C[C@@H]1c1nc2sc3c(c2c(=O)[nH]1)CCC3` (racemic): the IC50 was 11.2 µM.

The target of a further assay is T2, Exoenzyme S. The experiment in a line: Inhibition of Pseudomonas aeruginosa PAK secreted full length ExoS using human GST-fused vH-Ras as substrate preincubated for 10 mins followed by epsilonNAD+ addition measured at 30 mins in presence of 14.3.3beta and epsilonNAD+ by real-time fluorescent assay. Conditions: read-out: IC50. In a few lines:
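Induce ExoS secretion by growing P. aeruginosa PAK overnight at 37 °C in shaken LB. Dilute to OD600 0.001 in LB with 5 mM EGTA and 20 mM MgCl2, then shake 4 h at 37 °C. Add the culture to 500 nM 14-3-3b, vH-Ras and compound in triplicate (13 concentrations, 1% DMSO). Start with εNAD+. Use PAKΔexoS as negative control. Read fluorescence kinetically at 302/410; IC50 from linear-phase velocity (% control), two independent runs.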
For the compound `O=C(O)/C=C\c1nc2sc3c(c2c(=O)[nH]1)CCC3`, the IC50 was 3.51 µM.

Regarding `O=C(O)CCc1nc2sc3c(c2c(=O)[nH]1)CCC3`, the IC50 stood at 6.93 µM.

As to `O=C(O)C1CC1c1nc2sc3c(c2c(=O)[nH]1)CCC3` (stereo in doubt; form 1), the IC50 stood at 1.32 µM.

In the case of `O=C(O)[C@H]1C[C@@H]1c1nc2sc3c(c2c(=O)[nH]1)CCC3` (racemic), the IC50 stood at 2.36 µM.

Turning to `O=C(O)CCCc1nc2cccc(F)c2c(=O)[nH]1`, the IC50 turned out to be 7.67 µM.

On to `O=C(O)C1CC1c1nc2sc3c(c2c(=O)[nH]1)CCC3` (stereo in doubt; form 2), for which the IC50 worked out at 8.31 µM.

The same assay, now with this note: read-out: pIC50 (converted).
Consider `O=C(O)[C@H]1C[C@@H]1c1nc2sc3c(c2c(=O)[nH]1)CCC3` (racemic), for which the IC50 is 2.4 µM.
